Results gathered from unrelated publications.
Lines come from different studies, so protocols differ.
Target: Mitogen-activated protein kinase 3 (MAPK3, Homo sapiens, UniProt P27361)

Structure (SMILES) | test | conditions | remaining binding
COc1cc(-c2cn(C3CCc4ccccc4N(CC(F)(F)F)C3=O)nn2)ccc1-n1ccc(C)n1 (centres unmarked) | cell-free assay, competition with immobilised ligand | 1 µM | 100%
O=C(NCC1CCOCC1)c1n[nH]cc1NC(=O)c1c(F)cccc1F | binding, competition with immobilised ligand | 1 µM | 100%
C[C@@H]1CN(c2cc(-c3nn(C)c4ccc(OC5(C)CC5)cc34)ncn2)C[C@H](C)O1 | cell-free assay, competition with immobilised ligand | 1 µM | 100%
CNC(=O)[C@@H]1CC[C@@H](n2c(-c3ccc4cnccc4c3)nc3ccc(C(=O)NCc4cccc(C(N)=O)c4)cc32)C1 | binding, competition with immobilised ligand | 1 µM | 100%
N#Cc1ccccc1CSc1nnc2c(n1)[nH]c1ccccc12 | binding, competition with immobilised ligand | 10 µM | 89%
CN(C)c1ncc(F)c(-c2cnn3ncccc23)n1 | binding | 1 µM | 91%
C[C@@H]1CN(c2ccc3ncc(-c4ccc5[nH]nc(C6CC6)c5c4)n3n2)C[C@H](C)O1 | binding, competition with immobilised ligand | 50 nM | 100%
C=CC(=O)N1CCC(C(=O)NCC(=O)N2CCN(c3nc(-c4cnc(N)nc4C(F)F)nc(N4CCOCC4)n3)CC2)CC1 | binding, competition with immobilised ligand | 1 µM | 100%
C[C@H](c1cccc(C#N)c1)n1cc(Cl)cc(C(N)=O)c1=N | cell-free assay, competition with immobilised ligand | 1 µM | 97%
C[C@@H]1CCN(c2nccc(-c3cnn4ncccc34)n2)C1 | binding | 1 µM | 83%
O=C(c1ccc(Nc2nccc(-c3cc4ccccc4s3)n2)cc1)N1CCC(N2CCCC2)CC1 | binding, competition with immobilised ligand | 1 µM | 100%
Cc1c(NC(=O)c2cc(C(N)=O)nc3cc(F)ccc23)c(C(F)(F)F)nn1Cc1ccc(C(C)(C)C)cc1 | cell-free assay, competition with immobilised ligand | 1 µM | 100%
CCN1CCN(Cc2ccc(C(=O)Nc3ccc(C)c(Oc4ccc5c(c4)CC(=O)N5)c3)cc2C(F)(F)F)CC1 | binding, competition with immobilised ligand | 1 µM | 100%
c1cnn2ncc(-c3ccnc(N4CCC45COC5)n3)c2c1 | binding | 1 µM | 94%
N#Cc1ccc(Nc2ccc3[nH]c(=O)[nH]c3c2)c(Cl)c1 | cell-free assay, competition with immobilised ligand | 1 µM | 95%
COc1ccnn2ncc(-c3ccnc(N(C)C)n3)c12 | binding | 1 µM | 92%
O=C(c1ccc(Nc2ncc(Cl)c(-c3ccc(Cl)s3)n2)cc1)N1CCC(N2CCCC2)CC1 | binding, competition with immobilised ligand | 1 µM | 98%
COc1cnc(Nc2cccc(S(N)(=O)=O)c2)nc1N1CCN(c2ccccc2)CC1 | binding, competition with immobilised ligand | 1 µM | 100%
FC(F)(F)Oc1cccc(-c2cnc3ccc(-c4ccncc4)nn23)c1 | cell-free assay, competition with immobilised ligand | 5 µM | 88%
O=C(Nc1cccnn1)N1CC(C/C=C/c2cncc(Oc3ccc(C(F)(F)F)cn3)n2)C1 | cell-free assay, competition with immobilised ligand | 1 µM | 99%
Cc1cnn2ncc(-c3ccnc(N(C)C)n3)c2c1 | binding | 1 µM | 100%
CC(C)(C)c1ccc(-c2nc(CBr)nn2-c2cccc(O)c2)cc1 | cell-free assay, competition with immobilised ligand | 10 µM | 91%
CN(c1nccc(-c2cnn3ncccc23)n1)C1CC1 | binding | 1 µM | 89%
Cn1cc(Cl)c2c(Oc3c(F)cc(Nc4cc(Cl)nc(N)n4)cc3F)ccnc21 | cell-free assay, competition with immobilised ligand | 0.1 µM | 98%
N[C@H]1CCN(c2nccc(-c3cnn4ncccc34)n2)C1 | binding | 1 µM | 91%
Cc1cnc(Nc2ccc(C(=O)N3CCC(N4CCCC4)CC3)cc2)nc1-c1cc2ccccc2s1 | binding, competition with immobilised ligand | 1 µM | 100%
